Results pooled from the literature.
Effect on: metabolic stability
Host: human

Compound	sample	tested at	pH	half-life
CNC(C)Cc1ccc2nsnc2c1 (stereo not drawn)	liver microsomes	0.5 µM	–	53 min
C[C@]12CC[C@H]3[C@@H](CCC4=CC(=O)CC[C@@]43C)[C@@H]1CC[C@@H]2O	hepatocytes	1 µM	–	6.51 min
COc1ccc([C@@]23Oc4cc(OC)cc(OC)c4[C@@]24N=C(C2CC2)N[C@@]4(O)[C@H](C(=O)N(C)OC)[C@H]3c2ccccc2)cc1	liver microsomes	1 µM	pH 7.4	18.3 min
C[C@]12CC[C@H]3[C@@H](CCC4=CC(=O)CC[C@@]43C)[C@@H]1CC[C@@H]2O	liver microsomes	10 µM	pH 7.4	19.3 min
CC[C@H](C)[C@H](NC(=O)[C@H](CC(=O)O)NC(=O)[C@H](CS)NC(=O)[C@H](CCCCN)NC(=O)[C@H](CS)NC(=O)[C@H](CCSC)NC(=O)[C@@H]1CCCN1C(=O)[C@H](CCC(N)=O)NC(=O)[C@@H]1CCCN1C(=O)[C@H](CCCNC(=N)N)NC(=O)[C@H](CCCNC(=N)N)NC(=O)[C@H](CCCNC(=N)N)NC(=O)[C@H](CCCNC(=N)N)NC(=O)[C@H](CCC(N)=O)NC(=O)[C@H](CCCNC(=N)N)NC(=O)[C@H](CCCNC(=N)N)NC(=O)[C@H](CCCCN)NC(=O)[C@H](CCCCN)NC(=O)[C@H](CCCNC(=N)N)NC(=O)CN)C(=O)N[C@@H](CC(C)C)C(=O)N[C@@H](CCCCN)C(=O)N[C@@H](C)C(=O)O	liver microsomes	1 µM	–	6 min
CC(C)C[C@H](NC(=O)[C@H](Cc1ccccc1)NC(=O)[C@H](Cc1ccccc1)NC(=O)Cc1ccc(-c2ccccc2)cc1)C(=O)N[C@@H](CCCCN)C(=O)N[C@@H](CCCNC(=N)N)C(=O)N[C@H](C(=O)N[C@@H](Cc1c[nH]c2ccccc12)C(=O)N[C@@H](CCCCN)C(=O)N[C@@H](CCCNC(=N)N)C(=O)O)C(C)C	liver microsomes	1 µM	–	22.8 min
C[C@]12CC[C@H]3[C@@H](CC=C4CC(O)CC[C@@]43CO)[C@@H]1CCC2O (stereo partly drawn)	liver microsomes	–	–	73.6 min
CNC(C)Cc1ccc2nonc2c1 (stereo not drawn)	liver microsomes	0.5 µM	–	> 150 min
CONC(=O)[C@H]1[C@@H](O)[C@@]2(O)c3c(OC)cc(OC)cc3O[C@@]2(c2ccc(OC)cc2)[C@@H]1c1ccccc1	liver microsomes	–	–	120 min
